From ChEMBL document CHEMBL5247578, “Effective synthesis of benzimidazoles-imidazo[1,2-a]pyrazine conjugates: A comparative study of mono-and bis-benzimidazoles for antitumor activity” (Eur J Med Chem, 2019)

What was measured:
[1] = test system: MDA-MB-468; assay: Antiproliferative activity against human MDA-MB-468 cells assessed as cell growth inhibition by measuring lethal concentration incubated for 48 hrs by sulforhodamine B assay; type: functional; conditions: read-out: LC50 (the source's name)
[2] = test system: NCI-H23; assay: Growth inhibition against human NCI-H23 cells assessed as total growth inhibitory concentration incubated for 48 hrs by sulforhodamine B assay; type: functional
[3] = test system: RPMI-8226; assay: Growth inhibition against human RPMI-8226 cells incubated for 48 hrs by sulforhodamine B assay; type: functional
[4] = test system: SK-OV-3; assay: Growth inhibition against human SK-OV-3 cells incubated for 48 hrs by sulforhodamine B assay; type: functional
[5] = test system: MDA-MB-231; assay: Antiproliferative activity against human MDA-MB-231 cells assessed as cell growth at 0.00000001 M incubated for 48 hrs by SRB assay relative to control; type: functional; conditions: dose 10 nM, read-out: Activity
[6] = test system: OVCAR-5; assay: Antiproliferative activity against human OVCAR-5 cells assessed as cell growth inhibition by measuring lethal concentration incubated for 48 hrs by sulforhodamine B assay; type: functional; conditions: read-out: LC50 (the source's name)
[7] = test system: UACC-62; assay: Antiproliferative activity against human UACC-62 cells assessed as cell growth inhibition by measuring lethal concentration incubated for 48 hrs by sulforhodamine B assay; type: functional; conditions: read-out: LC50 (the source's name)
In short: (§1)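 NCI-60 five-dose screen (10^-4 to 10^-8 M, 10-fold dilutions; DMSO stocks). Cells in RPMI 1640 with 5% FBS and 2 mM L-glutamine, preincubated 24 h, then exposed 48 h at 37 °C, 5% CO2. Fixed with cold TCA, stained with 0.4% SRB, absorbance read at 515 nm. Time-zero plates used as reference. LC50 taken from [(Ti-Tz)/Tz]×100 […].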

[8] = test system: NCI-H23; assay: Antiproliferative activity against human NCI-H23 cells assessed as cell growth at 0.0001 M incubated for 48 hrs by SRB assay relative to control; type: functional; conditions: read-out: Activity
[9] = test system: HCC 2998; assay: Growth inhibition against human HCC 2998 cells incubated for 48 hrs by sulforhodamine B assay; type: functional
[10] = test system: CAKI-1; assay: Growth inhibition against human CAKI-1 cells incubated for 48 hrs by sulforhodamine B assay; type: functional
[11] = test system: SR; assay: Antiproliferative activity against human SR cells assessed as cell growth at 0.0000001 M incubated for 48 hrs by SRB assay relative to control; type: functional; conditions: dose 100 nM, read-out: Activity
[12] = test system: OVCAR-3; assay: Growth inhibition against human OVCAR-3 cells assessed as total growth inhibitory concentration incubated for 48 hrs by sulforhodamine B assay; type: functional
[13] = test system: NCI-H322M; assay: Antiproliferative activity against human NCI-H322M cells assessed as cell growth at 0.00001 M incubated for 48 hrs by SRB assay relative to control; type: functional; conditions: read-out: Activity
[14] = test system: RPMI-8226; assay: Antiproliferative activity against human RPMI-8226 cells assessed as cell growth at 0.0001 M incubated for 48 hrs by SRB assay relative to control; type: functional; conditions: read-out: Activity
[15] = test system: M14; assay: Growth inhibition against human M14 cells incubated for 48 hrs by sulforhodamine B assay; type: functional
[16] = test system: U-251; assay: Antiproliferative activity against human U-251 cells assessed as cell growth at 0.00001 M incubated for 48 hrs by SRB assay relative to control; type: functional; conditions: read-out: Activity
[17] = test system: HCT-116; assay: Antiproliferative activity against human HCT-116 cells assessed as cell growth at 0.0000001 M incubated for 48 hrs by SRB assay relative to control; type: functional; conditions: dose 100 nM, read-out: Activity
In short: (§2)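 NCI-60 five-dose screen (10^-4 to 10^-8 M). Cells grown in RPMI 1640 with 5% FBS and 2 mM L-glutamine, plated at 5,000-40,000 cells/well and preincubated 24 h. Drug given from DMSO stock, then 48 h at 37 °C, 5% CO2. For adherent lines, cells fixed with cold TCA, SRB-stained and read at 515 nm. Percent growth taken against time-zero and untreated control.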

[18] = test system: SR; assay: Growth inhibition against human SR cells incubated for 48 hrs by sulforhodamine B assay; type: functional
[19] = test system: HCT-116; assay: Antiproliferative activity against human HCT-116 cells assessed as cell growth at 0.0001 M incubated for 48 hrs by SRB assay relative to control; type: functional; conditions: read-out: Activity; in short: as §2
[20] = test system: CAKI-1; assay: Antiproliferative activity against human CAKI-1 cells assessed as cell growth inhibition by measuring lethal concentration incubated for 48 hrs by sulforhodamine B assay; type: functional; conditions: read-out: LC50 (the source's name)
[21] = test system: SK-MEL-2; assay: Growth inhibition against human SK-MEL-2 cells incubated for 48 hrs by sulforhodamine B assay; type: functional
[22] = test system: NCI/ADR-RES; assay: Antiproliferative activity against human NCI/ADR-RES cells assessed as cell growth at 0.00000001 M incubated for 48 hrs by SRB assay relative to control; type: functional; conditions: dose 10 nM, read-out: Activity
[23] = test system: SNB-75; assay: Antiproliferative activity against human SNB-75 cells assessed as cell growth at 0.0000001 M incubated for 48 hrs by SRB assay relative to control; type: functional; conditions: dose 100 nM, read-out: Activity
[24] = test system: 786-0; assay: Antiproliferative activity against human 786-0 cells assessed as cell growth inhibition by measuring lethal concentration incubated for 48 hrs by sulforhodamine B assay; type: functional; conditions: read-out: LC50 (the source's name)
[25] = test system: SNB-75; assay: Antiproliferative activity against human SNB-75 cells assessed as cell growth at 0.00001 M incubated for 48 hrs by SRB assay relative to control; type: functional; conditions: read-out: Activity
[26] = test system: HEK293; assay: Cytotoxicity against human HEK293 cells assessed as reduction in cell viability at 0.0001 M incubated for 48 hrs by MTT colorimetric assay relative to control; type: toxicity, cell-based; conditions: hek293, 48 h, 100 µM
[27] = test system: COLO 205; assay: Antiproliferative activity against human COLO 205 cells assessed as cell growth at 0.000001 M incubated for 48 hrs by SRB assay relative to control; type: functional; conditions: read-out: Activity
In short: (§3)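 NCI-60 five-dose screen over 10^-4–10^-8 M (10-fold dilutions). Cells grown in RPMI 1640 with 5% FBS and 2 mM L-glutamine, seeded at 5,000–40,000 cells/well and preincubated 24 h. Drug from DMSO stock, 48 h at 37 °C, 5% CO2. Adherent cells TCA-fixed and stained with 0.4% SRB; A515 read. Percent growth = (Ti−Tz)/(C−Tz)×100, or (Ti−Tz)/Tz×100 when Ti<Tz.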

[28] = test system: 786-0; assay: Antiproliferative activity against human 786-0 cells assessed as cell growth at 0.000001 M incubated for 48 hrs by SRB assay relative to control; type: functional; conditions: read-out: Activity; in short: as §3
[29] = test system: IGROV-1; assay: Antiproliferative activity against human IGROV-1 cells assessed as cell growth at 0.0001 M incubated for 48 hrs by SRB assay relative to control; type: functional; conditions: read-out: Activity
[30] = test system: SNB-75; assay: Antiproliferative activity against human SNB-75 cells assessed as cell growth at 0.000001 M incubated for 48 hrs by SRB assay relative to control; type: functional; conditions: read-out: Activity
[31] = test system: NCI-H226; assay: Antiproliferative activity against human NCI-H226 cells assessed as cell growth at 0.0000001 M incubated for 48 hrs by SRB assay relative to control; type: functional; conditions: dose 100 nM, read-out: Activity
[32] = test system: UO-31; assay: Antiproliferative activity against human UO-31 cells assessed as cell growth inhibition by measuring lethal concentration incubated for 48 hrs by sulforhodamine B assay; type: functional; conditions: read-out: LC50 (the source's name); in short: as §1
[33] = test system: SK-MEL-2; assay: Antiproliferative activity against human SK-MEL-2 cells assessed as cell growth at 0.00000001 M incubated for 48 hrs by SRB assay relative to control; type: functional; conditions: dose 10 nM, read-out: Activity
[34] = test system: NCI/ADR-RES; assay: Antiproliferative activity against human NCI/ADR-RES cells assessed as cell growth inhibition by measuring lethal concentration incubated for 48 hrs by sulforhodamine B assay; type: functional; conditions: read-out: LC50 (the source's name)

c1ccc(Cn2cnc3ccc(-c4nc(-c5ccc6c(c5)ncn6C5CCCCC5)cn5ccnc45)cc32)cc1
CC50 [1]: > 100 µM | TGI [2]: 4.49 µM | GI50 [3]: 1.15 µM | GI50 [4]: 2.53 µM | growth at 0.01 µM [5]: 102% | CC50 [6]: > 100 µM | CC50 [7]: > 100 µM | growth at 100 µM [8]: -79% | GI50 [9]: 1.9 µM | GI50 [10]: 2.45 µM | growth at 0.1 µM [11]: 98% | TGI [12]: 5.79 µM | growth at 10 µM [13]: 8% | growth at 100 µM [14]: -33% | GI50 [15]: 1.45 µM | growth at 10 µM [16]: -27% | growth at 0.1 µM [17]: 93% | GI50 [18]: 1.68 µM | growth at 100 µM [19]: -33% | CC50 [20]: > 100 µM | GI50 [21]: 2.02 µM | growth at 0.01 µM [22]: 100% | growth at 0.1 µM [23]: 82% | CC50 [24]: > 100 µM | growth at 10 µM [25]: -70% | Activity [26]: 18.05% | growth at 1 µM [27]: 92% | growth at 1 µM [28]: 46% | growth at 100 µM [29]: 18% | growth at 1 µM [30]: 60% | growth at 0.1 µM [31]: 103% | CC50 [32]: > 100 µM | growth at 0.01 µM [33]: 94% | CC50 [34]: > 100 µM

COc1ccc(-c2cn3ccnc3c(-c3ccc4ncn(C5CCCCC5)c4c3)n2)cc1
CC50 [1]: > 100 µM | TGI [2]: > 100 µM | GI50 [3]: 2.96 µM | GI50 [4]: 0.508 µM | growth at 0.01 µM [5]: 99% | CC50 [6]: > 100 µM | CC50 [7]: > 100 µM | growth at 100 µM [8]: 22% | GI50 [9]: 2.92 µM | GI50 [10]: 0.757 µM | growth at 0.1 µM [11]: 91% | TGI [12]: > 100 µM | growth at 10 µM [13]: 53% | growth at 100 µM [14]: 15% | GI50 [15]: 0.612 µM | growth at 10 µM [16]: 14% | growth at 0.1 µM [17]: 91% | GI50 [18]: 0.89 µM | growth at 100 µM [19]: -29% | CC50 [20]: > 100 µM | GI50 [21]: 0.944 µM | growth at 0.01 µM [22]: 100% | growth at 0.1 µM [23]: 82% | CC50 [24]: > 100 µM | growth at 10 µM [25]: 3% | Activity [26]: 19.05% | growth at 1 µM [27]: 76% | growth at 1 µM [28]: 34% | growth at 100 µM [29]: 24% | growth at 1 µM [30]: 45% | growth at 0.1 µM [31]: 96% | CC50 [32]: > 100 µM | growth at 0.01 µM [33]: 96% | CC50 [34]: > 100 µM
